Legend:
Type in all cases: functional
Conditions in all cases: read-out: Activity
[1] = Neuroprotective effect against glutamate-stimulated rat cortical cells assessed as cell viability at 0.1 uM after 1 hr by LDH assay relative to control
Summary of the method: (§1)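 Mixed neuron–glia cortical cultures from Sprague-Dawley fetal rats (17-19 days old), matured ≥2 weeks and used at 17 days in vitro. Cultures were washed with DMEM and pretreated 1 h with compound in DMSO (0.1% final), then given 100 µM glutamate for 24 h. Viability was read as LDH efflux and expressed as % protection relative to control and glutamate-only cultures. Mean ± STD of three experiments, 5-6 cultures each.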

[2] = Neuroprotective effect against glutamate-stimulated rat cortical cells assessed as cell viability at 1 uM after 1 hr by LDH assay relative to control; summary of the method: as §1
[3] = Neuroprotective effect against glutamate-stimulated rat cortical cells assessed as cell viability at 10 uM after 1 hr by LDH assay relative to control; summary of the method: as §1

SMILES	viability at 0.1 µM [1] [%]	viability at 1 µM [2] [%]	viability at 10 µM [3] [%]
C/C(=C\CO)C(=O)O[C@H]1Cc2cc3ccc(=O)oc3cc2OC1(C)C	33.2	19.9	1.2
C/C(=C\C(=O)O[C@H]1Cc2cc3ccc(=O)oc3cc2OC1(C)C)CO	38.4	34.1	35.1
C[C@@H]1O[C@]1(C)C(=O)O[C@H]1Cc2cc3ccc(=O)oc3cc2OC1(C)C	70	52.5	49
C[C@H]1O[C@@]1(C)C(=O)O[C@H]1Cc2cc3ccc(=O)oc3cc2OC1(C)C	47.5	61.1	56.7
N#Cc1cc2c(cc1[N+](=O)[O-])=NC(=O)C(=O)N=2	29	40.5	50.5
NC(CCCP(=O)(O)O)C(=O)O (racemic)	10	25	39
CC1(C)Oc2cc3oc(=O)ccc3cc2C[C@@H]1O [DECURSINOL]	33.4	69.6	40.7
CC(C)=CC(=O)O[C@H]1Cc2cc3ccc(=O)oc3cc2OC1(C)C [DECURSIN]	39	50	65.1
C[C@]12N[C@H](Cc3ccccc31)c1ccccc12 [DIZOCILPINE]	54	65	70

— ChEMBL document CHEMBL1142562, “Four new neuroprotective dihydropyranocoumarins from Angelica gigas” (2005)
